# Test results published in ChEMBL document CHEMBL1124287, “Imidazole-pyridine bioisosterism: comparison of the inotropic activities of pyridine- and imidazole-substituted 6-phenyldihydropyridazinone cardiotonics” (1988).
# Columns and labels:
# Canis familiaris [1] = assay: Heart contractility was measured in anesthetized dogs (iv); format: functional; details: Canis lupus familiaris
# How it was run: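 Mongrel dogs of either sex (7–14 kg), pentobarbital-anesthetized (35 mg/kg iv), ventilated, kept at 37–38 °C. Right-ventricular Walton-Brodie strain-gauge arch at 50 g tension. Increasing log doses given iv via femoral vein at 5-min intervals, peak response recorded. ED50 (dose for 50% contractility rise) by linear regression, mean ± SEM. Separate animal group per drug.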
# Canis familiaris [2] = assay: Percent increase in heart rate was measured in anesthetized dogs; format: functional, Canis lupus familiaris
# How it was run: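 Heart rate taken from a cardiometer triggered by the femoral arterial pressure pulse, in pentobarbital-anesthetized (35 mg/kg iv), ventilated mongrel dogs (7–14 kg). Escalating iv log doses at 5-min intervals. Reported as percent change from control at the inotropic ED50 dose.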
# Canis familiaris [3] = assay: Percent decrease in mean arterial blood pressure was measured in anesthetized dogs; format: functional, Canis lupus familiaris
# How it was run: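 Pentobarbital-anesthetized (35 mg/kg iv), ventilated mongrel dogs of either sex (7–14 kg). Mean arterial pressure recorded via femoral arterial catheter and pressure transducer. Log doses given iv at 5-min intervals. Value is percent change from control at the inotropic ED50 dose.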
SMILES,ED50 (Canis familiaris [1]) [mg/kg],Increase in HR (Canis familiaris [2]) [%],Decrease in MAP (Canis familiaris [3]) [%]
CC(=O)Nc1ccc(C2=NNC(=O)CC2)cc1,0.0113,8.8,15.1
O=C1CCC(c2ccc3c(c2)CCCN3)=NN1,–,37,12
O=C1CCC(c2ccc(-n3ccnc3)cc2)=NN1 [IMAZODAN],0.0501,16.9,28.4
O=C1CCC(c2ccccc2)=NN1,6.33,39.1,24.9
O=C1CCC(c2ccc(-c3ccccc3)cc2)=NN1,0.513,18.8,20.9
O=C1CCC(c2ccc(-c3cccnc3)cc2)=NN1,0.0194,7.5,12.7
O=C1CCC(c2ccc3c(c2)CCC(=O)N3)=NN1,0.0032,13.2,16.1
O=C1CCC(c2ccc(-c3ccncc3)cc2)=NN1,0.146,19.1,29.9
